Assays:
Assay type in all cases: nucleic-acid assay
[1] = test system: Nucleic Acid; assay: Binding affinity to 11mer DNA duplex 5'-CTATGGTAGAC-3' assessed as change in melting temperature by spectroscopic analysis
In short: (§1)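 Duplex melting temperatures were measured on a spectrophotometer with a thermo-controlled cell holder in 10 mM sodium cacodylate buffer.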

[2] = test system: Nucleic Acid; assay: Binding affinity to 5'-ATGGTTC-3' in Escherichia coli pCDMF6 by DNase1 foot-printing titration method
In short: (§2)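 The plasmid target was built by ligating an annealed synthetic oligonucleotide pair carrying the tandem match sites. A primer was 5'-end-labelled with ³²P, and binding was measured by DNase I footprinting titrations.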

[3] = test system: Nucleic Acid; assay: Binding affinity to 5'-ATGGTG-3' in Escherichia coli pCDMF6 by DNase1 foot-printing titration method; in short: as §2
[4] = test system: Nucleic Acid; assay: Binding affinity to 5'-ATGGTT-3' in Escherichia coli pCDMF6 by DNase1 foot-printing titration method; in short: as §2
[5] = test system: Nucleic Acid; assay: Binding affinity to 5'-ATGGTA-3' in Escherichia coli pCDMF6 by DNase1 foot-printing titration method; in short: as §2
[6] = test system: Nucleic Acid; assay: Binding affinity to 11mer DNA duplex 5'-CTATGTTACCA-3' assessed as change in melting temperature by spectroscopic analysis; in short: as §1
[7] = test system: Nucleic Acid; assay: Binding affinity to 11mer DNA duplex 5'-CTCTGTTACCA-3' assessed as change in melting temperature by spectroscopic analysis; in short: as §1
[8] = test system: Nucleic Acid; assay: Binding affinity to 11mer DNA duplex 5'-CTCTGGCACAC-3' assessed as change in melting temperature by spectroscopic analysis; in short: as §1

ΔTm [1] | Ka [2] | Ka [3] | Ka [4] | Ka [5] | Compound | further results
10 °C |  |  |  |  | CN(C)CCCNC(=O)CCNC(=O)c1cc(NC(=O)c2cc(NC(=O)c3cc(NC(=O)[C@H](O)CCNC(=O)c4cc(NC(=O)c5nc(NC(=O)c6nccn6C)cn5C)cn4C)cn3C)cn2C)cn1C | 
8.3 °C |  |  |  |  | CN(C)CCCNC(=O)CCNC(=O)c1cc(NC(=O)c2cc(NC(=O)c3cc(NC(=O)[C@H](F)CCNC(=O)c4cc(NC(=O)c5nc(NC(=O)c6nccn6C)cn5C)cn4C)cn3C)cn2C)cn1C | 
7.9 °C |  |  |  |  | CN(C)CCCNC(=O)CCNC(=O)c1cc(NC(=O)c2cc(NC(=O)c3cc(NC(=O)[C@@H](F)CCNC(=O)c4cc(NC(=O)c5nc(NC(=O)c6nccn6C)cn5C)cn4C)cn3C)cn2C)cn1C | 
12.2 °C | 8.9 ×10⁷ /M | < 1 ×10⁷ /M | 2 ×10⁹ /M | 5.2 ×10⁹ /M | CC(=O)N[C@@H](CNC(=O)c1cc(NC(=O)c2nc(NC(=O)c3nccn3C)cn2C)cn1C)CC(=O)Nc1cc(C(=O)Nc2cc(C(=O)Nc3cc(C(=O)NCCC(=O)NCCCN(C)C)n(C)c3)n(C)c2)n(C)c1 | 
14.7 °C | 3.9 ×10⁷ /M | < 1 ×10⁷ /M | 1.6 ×10⁹ /M | 1.7 ×10⁹ /M | CN(C)CCCNC(=O)CCNC(=O)c1cc(NC(=O)c2cc(NC(=O)c3cc(NC(=O)[C@H](N)CCNC(=O)c4cc(NC(=O)c5nc(NC(=O)c6nccn6C)cn5C)cn4C)cn3C)cn2C)cn1C | 
10.1 °C | < 1 ×10⁷ /M | < 1 ×10⁷ /M | 3.2 ×10⁸ /M | 2.1 ×10⁸ /M | CC(=O)N[C@H](CCNC(=O)c1cc(NC(=O)c2nc(NC(=O)c3nccn3C)cn2C)cn1C)C(=O)Nc1cc(C(=O)Nc2cc(C(=O)Nc3cc(C(=O)NCCC(=O)NCCCN(C)C)n(C)c3)n(C)c2)n(C)c1 | 
 |  |  |  |  | CN(C)CCCNC(=O)CCNC(=O)c1cc(NC(=O)c2cc(NC(=O)c3cc(NC(=O)C[C@H](N)CNC(=O)c4cc(NC(=O)c5cc(NC(=O)c6nccn6C)cn5C)cn4C)cn3C)cn2C)cn1C | ΔTm [6]: 17 °C; ΔTm [7]: 11.6 °C
5.8 °C |  |  |  |  | CN(C)CCCNC(=O)CCNC(=O)c1cc(NC(=O)c2cc(NC(=O)c3cc(NC(=O)[C@@H](O)CCNC(=O)c4cc(NC(=O)c5nc(NC(=O)c6nccn6C)cn5C)cn4C)cn3C)cn2C)cn1C | 
 |  |  |  |  | CN(C)CCCNC(=O)CCNC(=O)c1cc(NC(=O)c2cc(NC(=O)c3nc(NC(=O)C[C@@H](N)CNC(=O)c4cc(NC(=O)c5nc(NC(=O)c6nccn6C)cn5C)cn4C)cn3C)cn2C)cn1C | ΔTm [8]: 6.7 °C
 |  |  |  |  | CN(C)CCCNC(=O)CCNC(=O)c1cc(NC(=O)c2cc(NC(=O)c3cc(NC(=O)C[C@@H](N)CNC(=O)c4cc(NC(=O)c5cc(NC(=O)c6nccn6C)cn5C)cn4C)cn3C)cn2C)cn1C | ΔTm [6]: 18 °C; ΔTm [7]: 13 °C
14.9 °C | 5 ×10⁷ /M | < 1 ×10⁷ /M | 3.3 ×10⁹ /M | 1.8 ×10⁹ /M | CN(C)CCCNC(=O)CCNC(=O)c1cc(NC(=O)c2cc(NC(=O)c3cc(NC(=O)C[C@@H](N)CNC(=O)c4cc(NC(=O)c5nc(NC(=O)c6nccn6C)cn5C)cn4C)cn3C)cn2C)cn1C | 
9.2 °C | < 1 ×10⁷ /M | < 1 ×10⁷ /M | 2.1 ×10⁸ /M | 2 ×10⁸ /M | CN(C)CCCNC(=O)CCNC(=O)c1cc(NC(=O)c2cc(NC(=O)c3cc(NC(=O)CCCNC(=O)c4cc(NC(=O)c5nc(NC(=O)c6nccn6C)cn5C)cn4C)cn3C)cn2C)cn1C | 
14.7 °C | 6 ×10⁷ /M | < 1 ×10⁷ /M | 1.1 ×10⁹ /M | 1.3 ×10⁹ /M | CN(C)CCCNC(=O)CCNC(=O)c1cc(NC(=O)c2cc(NC(=O)c3cc(NC(=O)C[C@H](N)CNC(=O)c4cc(NC(=O)c5nc(NC(=O)c6nccn6C)cn5C)cn4C)cn3C)cn2C)cn1C | 
 |  |  |  |  | CN(C)CCCNC(=O)CCNC(=O)c1cc(NC(=O)c2cc(NC(=O)c3nc(NC(=O)C[C@H](N)CNC(=O)c4cc(NC(=O)c5nc(NC(=O)c6nccn6C)cn5C)cn4C)cn3C)cn2C)cn1C | ΔTm [8]: 6 °C
 |  |  |  |  | CN(C)CCCNC(=O)CCNC(=O)c1cc(NC(=O)c2cc(NC(=O)c3cc(NC(=O)[C@H](N)CCNC(=O)c4cc(NC(=O)c5cc(NC(=O)c6nccn6C)cn5C)cn4C)cn3C)cn2C)cn1C | ΔTm [6]: 15.9 °C; ΔTm [7]: 10.9 °C
 |  |  |  |  | CN(C)CCCNC(=O)CCNC(=O)c1cc(NC(=O)c2cc(NC(=O)c3nc(NC(=O)[C@H](N)CCNC(=O)c4cc(NC(=O)c5nc(NC(=O)c6nccn6C)cn5C)cn4C)cn3C)cn2C)cn1C | ΔTm [8]: 8.3 °C

Reference: ChEMBL document CHEMBL1153588, “DNA sequence selectivity of hairpin polyamide turn units” (Bioorg Med Chem Lett, 2009)
